Experimental findings from ChEMBL document CHEMBL4342410, “Design and Discovery of N-(3-(2-(2-Hydroxyethoxy)-6-morpholinopyridin-4-yl)-4-methylphenyl)-2-(trifluoromethyl)isonicotinamide, a Selective, Efficacious, and Well-Tolerated RAF Inhibitor Targeting RAS Mutant Cancers: The Path to the Clinic” (J Med Chem, 2020) are described below.

In brackets after ≈: the same amount, converted by molar mass. Activity calls are given as the source filed them. The calls are words filed in the database; no cut-off is given here.

Series [1] in a line: Solubility of compound in pH 6.8 Cl-free PBS buffer by shake-flask assay. It counts as physicochemical. A digest of the protocol: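 Shake-flask solubility measured in chloride-free PBS at pH 6.8.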
Series [2] concerns the target T1, RAF proto-oncogene serine/threonine-protein kinase (Homo sapiens, UniProt P04049). The series is described as follows: Inhibition of CRAF in human Calu6 cells assessed as reduction MEK phosphorylation measured after 1 hr by sandwich ELISA. It counts as cell-based.
The next series relates to Calu-6. The series is described as follows: Antiproliferative activity against human Calu6 cells harboring KRAS Q61K mutant assessed as reduction in cell viability after 72 hrs by CellTiter-Glo assay. The series is classed as functional, cell-based. The following applies: Calu-6, 72 h.
The next series deals with Cytochrome P450 3A4 (Homo sapiens, UniProt P08684). The series is described as follows: Time dependent inhibition of CYP3A4 in human liver microsomes assessed as inactivation rate constant at 10 uM using midazolam as substrate incubated prior to substrate addition and measured after 6 mins in presence of NADPH. It counts as ADME. Particulars: 0.1 h. A digest of the protocol: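 Human liver microsomes (0.5 mg/mL) preincubated with test compound at 10 µM and 1 mM NADPH in phosphate buffer at 37 °C for 0, 5, 15 and 30 min. Mixture then diluted 20-fold and incubated with midazolam (20 µM) at 37 °C for 6 min to measure residual CYP3A4 activity. kobs taken as the initial rate of decline of activity versus preincubation time.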
Chain of Cytochrome P450 3A4 (P08684 whole entry): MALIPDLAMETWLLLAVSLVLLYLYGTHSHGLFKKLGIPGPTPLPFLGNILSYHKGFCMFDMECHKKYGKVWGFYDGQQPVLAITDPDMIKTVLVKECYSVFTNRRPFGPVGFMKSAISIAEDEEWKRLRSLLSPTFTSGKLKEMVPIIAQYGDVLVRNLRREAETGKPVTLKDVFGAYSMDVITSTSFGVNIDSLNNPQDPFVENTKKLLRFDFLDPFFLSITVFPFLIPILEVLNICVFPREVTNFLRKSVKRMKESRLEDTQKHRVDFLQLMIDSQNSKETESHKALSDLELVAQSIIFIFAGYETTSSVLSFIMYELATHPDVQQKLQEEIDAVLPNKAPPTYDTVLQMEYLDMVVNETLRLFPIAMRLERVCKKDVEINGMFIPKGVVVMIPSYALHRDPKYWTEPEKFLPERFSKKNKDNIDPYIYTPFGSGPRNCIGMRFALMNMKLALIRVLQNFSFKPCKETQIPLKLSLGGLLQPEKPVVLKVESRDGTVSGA

Series [3] can be described thus: Apparent permeability across basolateral to apical side in human Caco2 cells at pH 7.4 by LC/MS/MS analysis. The series is classed as ADME, cell-based. The following applies: Caco-2, pH 7.4.
The nature of series [4]: Apparent permeability across apical to basolateral side in human Caco2 cells at pH 7.4 by LC/MS/MS analysis. The following applies: Caco-2, pH 7.4. It counts as ADME, cell-based.
Series [5] can be described thus: Intrinsic clearance in human liver microsomes. The series is classed as ADME, Microsome. The following applies: read-out: CLH.
For series [6], the target named is RAF proto-oncogene serine/threonine-protein kinase (Homo sapiens, UniProt P04049, Y340E/Y341E). Briefly: Inhibition of CRAF Y340E/Y341E mutant (unknown origin) using human MEK1 K97R mutant as substrate pretreated for 30 mins followed by substrate addition measured after 40 mins by alphascreen assay.
Chain of RAF proto-oncogene serine/threonine-protein kinase (Homo sapiens, UniProt P04049, Y340E/Y341E) (P04049 whole entry Y340E/Y341E): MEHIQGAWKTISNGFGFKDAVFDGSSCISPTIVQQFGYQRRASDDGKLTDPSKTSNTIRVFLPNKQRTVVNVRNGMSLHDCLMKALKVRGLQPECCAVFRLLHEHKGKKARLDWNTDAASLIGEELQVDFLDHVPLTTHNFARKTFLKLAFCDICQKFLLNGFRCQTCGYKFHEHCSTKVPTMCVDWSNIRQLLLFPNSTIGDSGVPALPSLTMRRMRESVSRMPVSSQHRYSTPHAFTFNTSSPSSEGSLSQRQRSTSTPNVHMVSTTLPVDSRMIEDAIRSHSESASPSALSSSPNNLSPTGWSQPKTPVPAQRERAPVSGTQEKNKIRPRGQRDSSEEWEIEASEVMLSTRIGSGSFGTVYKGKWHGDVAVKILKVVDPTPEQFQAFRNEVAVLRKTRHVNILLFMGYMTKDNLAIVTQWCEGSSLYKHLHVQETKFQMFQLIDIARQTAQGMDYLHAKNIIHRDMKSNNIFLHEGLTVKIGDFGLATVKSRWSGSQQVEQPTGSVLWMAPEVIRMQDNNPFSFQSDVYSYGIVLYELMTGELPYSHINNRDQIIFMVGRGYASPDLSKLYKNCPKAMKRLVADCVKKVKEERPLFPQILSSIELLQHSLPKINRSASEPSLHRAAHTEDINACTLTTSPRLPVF
Series [7] is described as follows: Drug level in dog hepatocytes treated with RAF709 at 10 uM measured after 3 hrs by LC-MS/MS analysis. It counts as ADME, cell-based, Canis lupus familiaris, Hepatocyte.
Series [8] is described as follows: Drug level in rat hepatocytes treated with RAF709 at 10 uM measured after 3 hrs by LC-MS/MS analysis. The series is classed as ADME, cell-based, Hepatocyte.
Series [9] is described as follows: Drug level in human hepatocytes treated with RAF709 at 10 uM measured after 3 hrs by LC-MS/MS analysis. The series is classed as ADME, cell-based, Hepatocyte.
Series [10] in a line: Stability in rat hepatocytes assessed as parent compound remaining at 10 uM measured after 3 hrs by LC-MS/MS analysis. The series is classed as ADME, cell-based, Hepatocyte.
Series [11] can be described thus: Drug metabolism in human hepatocytes assessed as amide hydrolysis at 10 uM measured after 3 hrs by LC-MS/MS analysis. The series is classed as ADME, cell-based, Hepatocyte.
The nature of series [12]: Stability in dog hepatocytes assessed as parent compound remaining at 10 uM measured after 3 hrs by LC-MS/MS analysis. The series is classed as ADME, cell-based, Canis lupus familiaris, Hepatocyte. The following applies: read-out: Stability.
Series [13] in a line: Stability in human hepatocytes assessed as parent compound remaining at 10 uM measured after 3 hrs by LC-MS/MS analysis. The following applies: read-out: Stability. The series is classed as ADME, cell-based, Hepatocyte.
The nature of series [14]: Drug metabolism in rat hepatocytes assessed as amide hydrolysis at 10 uM measured after 3 hrs by LC-MS/MS analysis. It counts as ADME, cell-based, Hepatocyte.
The target of series [15] is T1, RAF proto-oncogene serine/threonine-protein kinase. Briefly: Activation of CRAF in human Calu6 cells assessed as induction of MEK phosphorylation at 3 uM measured after 1 hr by sandwich ELISA. It counts as cell-based.
Series [16] in a line: Stimulation of BRAF-CRAF dimerization in human HCT116 cells measured after 2 hrs by NanoBit luciferase complementation assay. It counts as cell-based.
Series [17] deals with T1, RAF proto-oncogene serine/threonine-protein kinase. Briefly: Inhibition of CRAF in human Calu6 cells assessed as reduction MEK phosphorylation up to 24 uM measured after 1 hr by sandwich ELISA. It counts as cell-based.

T1 sequence (P04049 whole entry): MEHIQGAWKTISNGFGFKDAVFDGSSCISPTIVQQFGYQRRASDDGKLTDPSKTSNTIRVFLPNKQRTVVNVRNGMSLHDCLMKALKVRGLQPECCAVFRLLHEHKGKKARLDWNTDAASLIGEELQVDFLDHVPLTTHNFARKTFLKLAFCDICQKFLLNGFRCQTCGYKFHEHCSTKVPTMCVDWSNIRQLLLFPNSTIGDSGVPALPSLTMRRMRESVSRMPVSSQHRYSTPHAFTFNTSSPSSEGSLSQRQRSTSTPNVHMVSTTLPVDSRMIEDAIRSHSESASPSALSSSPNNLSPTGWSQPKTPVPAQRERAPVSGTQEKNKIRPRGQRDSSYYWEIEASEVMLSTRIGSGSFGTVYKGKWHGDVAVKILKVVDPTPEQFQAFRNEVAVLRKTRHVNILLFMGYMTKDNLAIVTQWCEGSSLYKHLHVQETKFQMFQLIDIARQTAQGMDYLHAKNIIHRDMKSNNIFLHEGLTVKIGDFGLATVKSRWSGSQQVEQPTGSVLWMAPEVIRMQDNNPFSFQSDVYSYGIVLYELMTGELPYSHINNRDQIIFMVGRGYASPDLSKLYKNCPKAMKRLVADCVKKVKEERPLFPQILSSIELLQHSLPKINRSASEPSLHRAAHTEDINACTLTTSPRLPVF

Molecule `Cc1ncc(NC(=O)c2ccnc(C(C)(F)F)c2)cc1-c1cc(NCCO)nc(N2CCOCC2)c1` registered a thermodynamic solubility in series [1] of 730 µM (≈ 364 µg/mL). Further, the EC50 in series [2] was found to be 27 nM; in the series on Calu-6, 6220 nM. The K on Cytochrome P450 3A4 stood at 0.035 min⁻¹. Also, in series [3], the Papp B→A is 34 ×10⁻⁶ cm/s. Further, in series [4], the apical-to-basolateral permeability (Papp A→B) worked out at 3 ×10⁻⁶ cm/s. The microsomal CLint in series [5] turned out to be 10.4 µL/min/mg. Further, the IC50 in [6] was found to be 0.7 nM.
As to `Cc1ncc(NC(N)=O)cc1-c1cnc(OC2CCOCC2)c(N2CCOCC2)c1`, the Drug uptake entry in series [7], in [8] and in series [9] was “Active” throughout.
Turning to `Cc1ncc(NC(=O)c2cccc(C(F)(F)F)c2)cc1-c1cnc(O[C@H]2CCOC[C@H]2F)c(N2CCOCC2)c1`, the thermodynamic solubility in series [1] worked out at 25 µM (≈ 14 µg/mL). The EC50 in the series on Calu-6 was 340 nM. The Papp B→A in [3] stood at 20 ×10⁻⁶ cm/s. The Papp A→B in [4] was 16 ×10⁻⁶ cm/s. In addition, the microsomal CLint in series [5] is 65.5 µL/min/mg.
In turn, `Cc1ccc(NC(=O)c2ccnc(C(F)(F)F)c2)cc1-c1cc(NCCO)nc(N2CCOCC2)c1` yielded a thermodynamic solubility in [1] of 36.3 µM (≈ 18.2 µg/mL). For the same molecule, the EC50 in series [2] came to 8 nM; in the series on Calu-6, 510 nM. For the same molecule, at Cytochrome P450 3A4, the K turned out to be 0.035 min⁻¹. The Papp B→A in [3] was found to be 53 ×10⁻⁶ cm/s. Moreover, the Papp A→B in [4] was determined as 5 ×10⁻⁶ cm/s. Besides, the microsomal CLint in [5] amounted to 20.5 µL/min/mg. The IC50 in series [6] is 0.6 nM.
For the molecule `Cc1ncc(NC(=O)c2cccc(C(F)(F)F)c2)cc1-c1c[nH]c(=O)c(N2CCOCC2)c1`, the thermodynamic solubility in [1] was determined as 55 µM (≈ 25.2 µg/mL). Also, the Drug uptake result in series [7], in [8] and in series [9] was “Active” each time. In the series with Calu-6, the EC50 stood at 3910 nM. Besides, the Papp B→A in series [3] amounted to 43 ×10⁻⁶ cm/s. Moreover, the Papp A→B in series [4] came out at 0.3 ×10⁻⁶ cm/s. Further, the microsomal CLint in [5] turned out to be 9.4 µL/min/mg.
For the molecule `Cc1ncc(NC(=O)c2cccc(C(F)(F)F)c2)cc1-c1cnc(OC2CCOCC2)c(N2CCOCC2)c1`, in series [10], the Stability came to 36%. Besides, the Drug metabolism is listed as less than 1% in series [11] and 20% in [14]. In addition, the remaining at 3 h, 10 µM in series [12] was found to be 74%; in series [13] it was 44%. For the same molecule, in series [5], the microsomal CLint stood at 94 µL/min/mg.
`Cc1ccc(NC(=O)c2cccc(C(F)(F)F)c2)cc1-c1cc(N2CCOCC2)nc(NCCO)n1`: the solubility (thermodynamic) in [1] came to 2.1 µM (≈ 1.05 µg/mL). In addition, the figures for the EC50 (in [2]; in the series with Calu-6) were 61 nM and 160 nM, respectively. Besides, the Papp B→A in series [3] worked out at 30 ×10⁻⁶ cm/s. Moreover, in series [4], the Papp A→B worked out at 8 ×10⁻⁶ cm/s. In addition, in series [5], the microsomal CLint is 48 µL/min/mg. The IC50 in series [6] is 0.2 nM.
In the case of `CC(C)(C)c1nc(-c2cccc(NS(=O)(=O)c3c(F)cccc3F)c2F)c(-c2ccnc(N)n2)s1` [DABRAFENIB], the outcome in [15] was Active. The EC50 entry in series [16] is reported as “Not Active”. The inhibition result in series [17] is “inactive”.
As to `Cc1ncc(N)cc1-c1cnc(OC2CCOCC2)c(N2CCOCC2)c1`, the Drug uptake entry in series [7], in series [8] and in series [9] was “Active” each time.
For the molecule `Cc1ccc(NC(=O)c2cccc(C(F)(F)F)c2)cc1-c1cc(N2CCOCC2)ncn1`, the solubility (thermodynamic) in series [1] was 13 µM (≈ 5.75 µg/mL). Moreover, the EC50 with Calu-6 was found to be 5280 nM. Besides, the Papp B→A in series [3] came out at 41 ×10⁻⁶ cm/s. The microsomal CLint in series [5] stood at 43.3 µL/min/mg.
On to `Cc1ncc(NC(=O)c2cccc(C(F)(F)F)c2)cc1-c1cc(N2CCOCC2)c(OC2CCOCC2)nn1`, for which, in series [1], the solubility (thermodynamic) is 59.6 µM (≈ 32.4 µg/mL). Further, the EC50 came out at 8 nM in series [2] and 880 nM with Calu-6. In addition, the Papp B→A in [3] stood at 51 ×10⁻⁶ cm/s. In addition, the Papp A→B in series [4] is 4.4 ×10⁻⁶ cm/s. Moreover, the microsomal CLint in series [5] worked out at 7.7 µL/min/mg.
With `Cc1ncc(NC(=O)c2cccc(C(F)(F)F)c2)cc1-c1cnc(OC(CCO)CCO)c(N2CCOCC2)c1`, the Drug uptake result in series [7], in series [8] and in [9] was “Active” in each case.
Regarding `Cc1ncc(NC(=O)c2cccc(C(F)(F)F)c2)cc1-c1cnc(OC2CCOCC2)c(N(CCO)CCO)c1`, the Drug uptake entry in series [7], in series [8] and in series [9] was “Active” throughout.
Take `Cc1ccc(NC(=O)c2ccnc(C(C)(C)C#N)c2)cc1-c1cc(N2CCOCC2)c(=O)n(C)n1`: the thermodynamic solubility in series [1] was determined as 33.9 µM (≈ 16 µg/mL). Also, the EC50 in [2] turned out to be 52 nM; in the series on Calu-6, 1350 nM. Further, the Papp B→A in series [3] came to 49 ×10⁻⁶ cm/s. For the same molecule, the Papp A→B in series [4] was 6.3 ×10⁻⁶ cm/s. The microsomal CLint in [5] was determined as 15.5 µL/min/mg.
Consider `[2H]C1(Oc2ncc(-c3cc(NC(=O)c4cccc(C(F)(F)F)c4)cnc3C)cc2N2CCOCC2)CCOCC1`, for which, in [1], the thermodynamic solubility stood at 104 µM (≈ 56.5 µg/mL). The EC50 in the series on Calu-6 was found to be 400 nM. Besides, the microsomal CLint in series [5] is 88 µL/min/mg.
Turning to `CO[C@H]1COCC[C@@H]1Oc1ncc(-c2cc(NC(=O)c3cccc(C(F)(F)F)c3)cnc2C)cc1N1CCOCC1`, the solubility (thermodynamic) in series [1] was 43 µM (≈ 24.6 µg/mL). The EC50 worked out at 21 nM in series [2] and 1760 nM with Calu-6. Moreover, the microsomal CLint in series [5] was found to be 302 µL/min/mg. In [6], the IC50 turned out to be 1.7 nM.
